# Assays:
# E. coli ATCC25922 [1] = experiment: Mice meningitis model; type: in vivo; conditions: 40 mg/kg intraperitoneal daily, 6 times; saline 17%
# [2] = test system: E. coli ATCC25922 persister cells; experiment: Killing efficacy on persister cells; type: cell-based; conditions: ampicillin 8×MIC
# S. aureus USA300 LAC [3] = experiment: In vitro bacterial killing kinetics; type: cell-based; conditions: exponential growth phase; PBGProOx20 2×MIC and 4×MIC, vancomycin 4×MIC
# [4] = test system: S. aureus USA300 LAC biofilm; experiment: Anti-biofilm assay; type: cell-based
# S. aureus USA300 LAC [5] = experiment: Mice wound; type: in vivo; conditions: topical, 15 μL of 4 mg/mL every 4 h, 3 times
# How it was run: (§1)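 Female ICR mice (6–8 weeks), pentobarbital-anaesthetised (75 mg/kg ip), backs shaved; 6-mm full-thickness punch wounds. Bacteria grown in LB (37 °C, 9 h) and dropped onto wounds in saline: S. aureus 3 × 10^6 or E. coli 1 × 10^8 CFU/mL. Treatment in saline started 24 h post-infection; saline controls. Wound tissue excised 4 h after final application for CFU counts; n = 10.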
# S. aureus USA300 LAC [6] = experiment: Mice subcutaneous infection model; type: in vivo; conditions: 4 mg/mL every 12 h, 3 times
# S. aureus USA300 LAC [7] = experiment: Mice meningitis model; type: in vivo; conditions: 40 mg/kg intraperitoneal daily, 6 times; saline 17%
# [8] = test system: S. aureus USA300 persister cells; experiment: Killing efficacy on persister cells; type: cell-based; conditions: ciprofloxacin 10×MIC
# [9] = test system: S. aureus-PBGProOx20-P32, S. aureus-ciprofloxacin-P32; experiment: Cross resistance; type: cell-based; conditions: 0.5×MIC, P32 bacteria tested against antibiotics
# E. coli ATCC25922 [10] = experiment: Drug resistance study; type: cell-based; conditions: continuous treatment at 0.5×MIC
# [11] = test system: E. coli-PBGProOx20-P32, E. coli-moxifloxacin-P32; experiment: Cross resistance; type: cell-based; conditions: 0.5×MIC, P32 bacteria tested against antibiotics
# [12] = test system: E. coli ATCC25922 biofilm; experiment: Anti-biofilm assay; type: cell-based
# E. coli ATCC25922 [13] = experiment: Mice wound; type: in vivo; conditions: topical, 15 μL of 4 mg/mL every 4 h, 3 times
# How it was run: as §1
molecule,measurement,setting,value
C[C@@H](O)[C@H]1C(=O)N2C(C(=O)O)=C(S[C@@H]3CN[C@H](C(=O)N(C)C)C3)[C@H](C)[C@H]12 [meropenem],"survival rate, meningitis",E. coli ATCC25922 [1],100%
"CC1(C)S[C@@H]2[C@H](NC(=O)[C@H](N)c3ccccc3)C(=O)N2[C@H]1C(=O)O [Ampicillin, ampicillin]",persister cell viability under antibiotic,[2],maintained sustained viability
"CN[C@H](CC(C)C)C(=O)N[C@H]1C(=O)N[C@@H](CC(N)=O)C(=O)N[C@H]2C(=O)N[C@H]3C(=O)N[C@H](C(=O)N[C@H](C(=O)O)c4cc(O)cc(O)c4-c4cc3ccc4O)[C@H](O)c3ccc(c(Cl)c3)Oc3cc2cc(c3O[C@@H]2O[C@H](CO)[C@@H](O)[C@H](O)[C@H]2O[C@H]2C[C@](C)(N)[C@H](O)[C@H](C)O2)Oc2ccc(cc2Cl)[C@H]1O [Vancomycin, vancomycin]",eradication in time-killing kinetics,S. aureus USA300 LAC [3],unable to eradicate S. aureus
same,concentration eradicating mature biofilm,[4],poor anti-biofilm activity
same,reduction of bacteria in infected wounds,S. aureus USA300 LAC [5],1.2 logs
same,reduction of bacterial load in infected skin,S. aureus USA300 LAC [6],less than 0.5 log CFU/g
same,"survival rate, meningitis",S. aureus USA300 LAC [7],50%
O=C(O)c1cn(C2CC2)c2cc(N3CCNCC3)c(F)cc2c1=O [ciprofloxacin],persister cell viability under antibiotic,[8],maintained sustained viability
same,cross-resistance of bacteria treated for 32 passages,[9],acquired resistance to four quinolone antibiotics and ampicillin
COc1c(N2C[C@@H]3CCCN[C@@H]3C2)c(F)cc2c(=O)c(C(=O)O)cn(C3CC3)c12 [moxifloxacin],increase in MIC after 32 passages,E. coli ATCC25922 [10],32 fold
same,cross-resistance of bacteria treated for 32 passages,[11],acquired resistance to four quinolone antibiotics and ampicillin
colistin,concentration eradicating mature biofilm,[12],256 ×MIC
"C[C@@H](O)[C@H]1C(=O)N2C(C(=O)O)=C(SCCN=CN)C[C@H]12 [Imipenem, imipenem]",reduction of bacteria in infected wounds,E. coli ATCC25922 [13],2.1 logs

# From publication PMC12789443 (Nature Communications, 2025)
